Bioassay records from PubChem BioAssay.
SKKanGAS inh = SKKanGAS growth inhibition | AID 1662 | inhibition, % at 7.5 µM | S. pyogenes SKKanGAS, kanamycin growth, BacTiter-Glo, 6 h | hit rate 1.3% among 300,000;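 active means mean replicate score, as percent of positive control median, at least 50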;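 further: strain carries kanamycin resistance gene driven by streptokinase promoter and grows in 40 µg/ml kanamycin; loss of luminescence reflects streptokinase promoter inhibition or plain growth inhibition; 0% = median of DMSO wells and 100% = positive control at its reference dose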
CSC inhib = blocks cancer stem cells. AID 2717. inhibition, % at 7.5 µM. cancer stem cell-like cells viability, luminescence. hit rate 1.1% among 300,000; in the data active means inhibition above about 75%; tested in HMLE shEcad cells
aSyn 5UTR inh = 5' untranslated region of α-synuclein, MLPCN primary screen; alpha-synuclein 5'UTR reporter, inhibitor activity; inhibition, % (tested at 7.5 µM); hit rate 0.82% among 300,000; in the data active means inhibition above about 60%;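 further: H4 neuroglioblastoma cells stably carrying SNCA 5'UTR luciferase fusion; 0% = DMSO wells and 100% = positive control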
T cruzi repl = T. cruzi replication inhibition. AID 1885. hit rate 1.4% among 300,000. T. cruzi beta-gal in NIH3T3, luminescence, 90 h. inhibition, % (concentration not given with the values);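 active means mean inhibition across valid replicates above about 55%, limit read from the data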;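 further: signal also drops with host cell toxicity which is not excluded here; 0% = plate median of DMSO wells and 100% = zero luminescence signal; higher percent means less beta-gal luminescence so fewer parasites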
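System: mouse NIH/3T3 fibroblasts infected with β-gal-expressing T. cruzi Tulahuen C4 / Input: NIH/3T3 cells, 5,000 per well / Buffer or medium: Low-serum DMEM with 2% FBS / Probe or stimulus: 5000 reporter trypomastigotes per well / Schedule: ≥90 h infection period, 3 h prior cell attachment / Measured by: GalScreen luminescence, 60 min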
Mdm2-MdmX inh = disrupts the human Mdm2-MdmX interaction. SaOS-2 split-luciferase Mdm2/MdmX complementation, luminescence. AID 485346. O15151+Q00987. inhibition, % at 8 µM. hit rate 3% among 330,000;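 active means inhibition of at least 50% at 8 µM in the primary screen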
Target sequence (O15151 whole entry, looked up): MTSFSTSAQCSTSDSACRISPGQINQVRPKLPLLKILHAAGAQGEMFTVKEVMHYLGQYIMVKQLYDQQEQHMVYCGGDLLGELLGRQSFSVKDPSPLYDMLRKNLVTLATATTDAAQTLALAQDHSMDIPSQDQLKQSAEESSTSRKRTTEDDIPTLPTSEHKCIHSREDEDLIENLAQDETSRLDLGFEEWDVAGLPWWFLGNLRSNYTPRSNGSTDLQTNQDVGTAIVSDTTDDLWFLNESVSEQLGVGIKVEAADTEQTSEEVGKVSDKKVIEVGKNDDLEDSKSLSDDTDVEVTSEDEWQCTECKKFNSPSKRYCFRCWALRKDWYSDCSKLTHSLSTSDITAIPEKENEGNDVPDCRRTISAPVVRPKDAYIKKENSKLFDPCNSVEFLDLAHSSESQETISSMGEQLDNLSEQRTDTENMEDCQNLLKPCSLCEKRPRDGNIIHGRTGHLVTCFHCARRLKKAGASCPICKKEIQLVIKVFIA
Target sequence (Q00987 whole entry, looked up): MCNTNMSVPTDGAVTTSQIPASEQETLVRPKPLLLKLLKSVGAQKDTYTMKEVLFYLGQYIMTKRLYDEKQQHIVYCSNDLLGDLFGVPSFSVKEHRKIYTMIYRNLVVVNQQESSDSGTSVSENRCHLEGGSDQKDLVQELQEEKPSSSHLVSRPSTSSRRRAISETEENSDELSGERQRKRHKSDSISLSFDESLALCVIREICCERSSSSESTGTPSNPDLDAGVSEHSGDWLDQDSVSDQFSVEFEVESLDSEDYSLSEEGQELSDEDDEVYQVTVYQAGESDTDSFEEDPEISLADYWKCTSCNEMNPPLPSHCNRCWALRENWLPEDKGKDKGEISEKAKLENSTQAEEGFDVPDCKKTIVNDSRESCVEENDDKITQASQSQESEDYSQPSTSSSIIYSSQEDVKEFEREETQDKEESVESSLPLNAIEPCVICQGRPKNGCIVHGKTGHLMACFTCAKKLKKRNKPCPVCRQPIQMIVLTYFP
Mdm2 MdmX conf = human Mdm2/MdmX binding inhibition, confirmed; AID 489028; shares compounds with Mdm2-MdmX inh; inhibition, % at 8 µM; hit rate 55% among 10,000; luminescent assay; in the data active means inhibition above about 40%
FLuc counter = inhibits full-length luciferase, flagging false Mdm2/MdmX hits | hit rate 77% among 6,200 | inhibition, % at 8 µM | SaOS-2 full-length luciferase counterscreen, luminescence | shares compounds with Mdm2-MdmX inh;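 active means mean inhibition at 8 µM reaching about 37%, which flags the compound as non-specific, limit read from the data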;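 further: p53-null SaOS-2 cells with luciferase driven by a doxycycline-inducible promoter; compound on cells about two nights before reading with doxycycline added after day one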
The depositor's hits bear a star; ? = inconclusive; . = not tested or not shown. Most compounds without a hit are left out; they make up all but 5.4% or so of the library.

SMILES | SKKanGAS inh | CSC inhib | aSyn 5UTR inh | T cruzi repl | Mdm2-MdmX inh | Mdm2 MdmX conf | others
O=c1/c(=C\c2ccc(O)cc2)sc2nc(-c3ccccc3)c(-c3ccccc3)n12 | -8 | 17 | 1 | 30 | 35 | .
COC(=O)c1cc(=O)n(CCc2ccc(OC)cc2)c(=Nc2ccc(F)c(Cl)c2)s1 | -6 | 100* | -28 | 42 | 71* | -3
Cc1nc(-c2cccnc2)sc1C(=O)N/N=C/c1ccccc1Cl | -2 | 4 | 3 | 0 | 70* | 18
O=C(COc1ccccc1Cl)NC(=S)Nc1ccccc1N1CCCC1 | 4 | -12 | 39 | 8 | 6 | .
CC(=O)c1ccc(NC(=O)NC2CC(=O)N(c3ccc4c(c3)OCCO4)C2)cc1 (stereo not given) | 3 | -2 | 14 | -7 | -2 | .
COc1cc(-c2nc(-c3ccc4c(c3)-c3ccccc3S4(=O)=O)c(-c3ccccc3)[nH]2)cc(OC)c1O | 66* | 37 | 8 | 51 | 77* | 67* | FLuc counter=79*
CCNc1nc(NC(C)C)nc(Oc2ccc(OCc3ccccc3)nn2)n1 | -2 | 4 | 33 | 6 | 28 | .
O=C(Nc1cccc(-c2cn3ccccc3n2)c1)c1cccc(Cl)c1 | 1 | ? | -39 | 13 | 75* | -8
C[C@H](CO)N1C[C@H](C)[C@H](CN(C)Cc2ccc(-c3ccccc3)cc2)Oc2ccc(NS(=O)(=O)c3ccccc3)cc2CC1=O | . | 97* | . | . | 85* | 9
CC1CCC(C(C)C)C(OC(=O)Cn2c(-c3ccccc3)[n+](C)c3ccccc32)C1 (stereo not given) | 12 | 17 | 77* | 46 | 93* | 94* | FLuc counter=38*
CN(C)c1nc(-c2ccccn2)nnc1-c1ccccc1 | 12 | -9 | 79* | 50 | 76* | 4
O=C(COc1ccc(C(=O)c2ccc(F)cc2)cc1)NCc1ccc(F)cc1 | -5 | 51 | 4 | -49 | 40 | .
O=C(CCC(=O)N1CCSc2ccccc21)NCCc1ccccc1 | -10 | -6 | -15 | -13 | 9 | .
CCCCCCc1cc2cc(S(=O)(=O)c3ccc(Cl)cc3)c(=O)oc2cc1O | 6 | 87* | -9 | -1 | 75* | 34
CC1CC(C)(C)NC(=S)O1 (stereo not given) | -5 | 6 | -2 | -7 | 21 | .
O=[N+]([O-])c1ccc(N=Nc2ccc(O)cc2O)cc1 | ? | 83* | 45 | 45 | 98* | 56* | FLuc counter=30
Cc1ccc(C(NC(=O)C2CCCCC2)c2c(O)ccc3ccccc23)cc1 (stereo not given) | 1 | 54 | 31 | 45 | 80* | 61* | FLuc counter=49*
O=C(NCCc1ccccc1F)c1ccc2c(c1)OCCO2 | 3 | 1 | 108* | 0 | 89* | 92* | FLuc counter=49*
CCN(CC)CCCN(Cc1cc2cc3c(cc2[nH]c1=O)OCO3)C(=S)Nc1ccc(OC)cc1 | 2 | -10 | -34 | 6 | 14 | .
O=C(CCC(=O)NNC(=O)c1ccc(Cl)cc1Cl)NCc1ccccc1 | . | 3 | . | . | -11 | .
CCOc1ccccc1N1CCN(C(=O)c2cc3ccccc3cc2OC)CC1 | . | . | . | . | 57* | 80* | FLuc counter=69*
Cc1cccn2c(=O)c(C=NCCO)c(Nc3ccc(Cl)cc3)nc12 | -20 | 14 | -17 | 21 | 53* | -4
CCCN1CCN(S(=O)(=O)c2ccc(-c3cc(C)no3)s2)CC1 | 0 | -7 | -4 | -9 | 15 | .
COCCCNC1=C(Cl)C(=O)c2ccccc2C1=O | 0 | . | -30 | 2 | 6 | .
O=C(Cc1ccccc1)NC1CCN(Cc2ccccc2)CC1 | -12 | -2 | -12 | 43 | 3 | .
SMILES | SKKanGAS inh | CSC inhib | aSyn 5UTR inh | T cruzi repl | Mdm2-MdmX inh | Mdm2 MdmX conf | others
COc1ccc(-c2cc(C(=O)Nc3cccc(S(=O)(=O)NCc4ccco4)c3)c3ccccc3n2)cc1OC | 26 | . | 23 | 60* | 54* | 66* | FLuc counter=64*
COc1ccc(C(=O)Nc2cc(C)nn2-c2cccc(F)c2)cc1OC | -1 | -11 | 12 | -15 | 11 | .
N#CCCN(C(=S)NC(=O)c1cccs1)c1ccccc1F | . | . | . | . | 4 | .
O=C(Nc1ccccc1)c1nc[nH]c1C(=O)NCCNC(=O)c1[nH]cnc1C(=O)Nc1ccccc1 | . | 14 | . | . | 47 | .
CCS(=O)(=O)c1ncc(Cl)c(C(=O)Nc2ccc(S(=O)(=O)N(C)c3ccccc3)cc2)n1 | -52 | 98* | 78* | 32 | 98* | 100* | FLuc counter=51*
CC(=O)C[C@H](O)CC(=O)[C@H]1OC(=O)[C@H](C)C/C=C\Cc2ccccc21 | . | 10 | . | . | 4 | .
CC(C)N(C(=O)COC(=O)c1ccccc1C(=O)c1ccc(Cl)c([N+](=O)[O-])c1)C(C)C | -3 | -1 | 4 | -3 | 82* | 23
O=C(O)c1cccc2c(/C=N/Nc3ccccn3)c[nH]c12 | -8 | -6 | -26 | -9 | 4 | .
COc1ccc(NC(=O)CN2CCCC2)cc1 | -1 | 5 | 12 | -6 | 9 | .
Cc1cc(C)c(C(=O)/C=C/c2cccc3ccccc23)c(=O)[nH]1 | -2 | 45 | -5 | 21 | 88* | 94* | FLuc counter=58*
CNC(=O)C1C(=S)NC(N)=C(C#N)C1c1ccccc1 (stereo not given) | 7 | 112* | 6 | -20 | 11 | .
CN1CCN(S(=O)(=O)c2ccc(N(C)Cc3ccc(C(F)(F)F)cc3)c([N+](=O)[O-])c2)CC1 | . | . | . | . | 38 | .
Cc1ccc(NC(=O)c2ccc(NCCCN3CCC(C)CC3)c([N+](=O)[O-])c2)cc1F | -4 | -1 | 16 | 0 | 60* | 55* | FLuc counter=47*
O=C(Oc1c(CN2CCOCC2)cc(Cl)c2cccnc12)c1ccc(F)cc1 | 19 | 17 | 65* | 56* | 52* | 49* | FLuc counter=42*
Cc1ccc2nc(N=C(N)N)nc(C)c2c1 | -10 | 8 | 14 | 35 | 51* | 44* | FLuc counter=102*
c1cncc(-c2nc(NCc3ccco3)c3ccccc3n2)c1 | -6 | 5 | -21 | 34 | 3 | .
Fc1ccccc1CSc1ncnc2c1oc1ccccc12 | -7 | 3 | -32 | 3 | -2 | .
COc1ccc2[nH]c3c(N4CC(C)OC(C)C4)ncnc3c2c1 (stereo not given) | 10 | 1 | -18 | 3 | 27 | .
Cc1ccsc1/C=C/c1ccc2ccccc2n1 | 10 | -8 | 34 | 16 | -90 | .
O=C(Nc1ccccc1)c1nc[nH]c1C(=O)NCCCCNC(=O)c1[nH]cnc1C(=O)Nc1ccccc1 | . | 17 | . | . | 77* | 45* | FLuc counter=90*
Cc1cccc(CCNS(=O)(=O)c2ccc3c(c2)NC(=O)C(C)S3)c1 (stereo not given) | -22 | -23 | -9 | 2 | 19 | .
CCCn1c(NC(=O)c2ccc(Cl)c(S(=O)(=O)N3CCCC3)c2)nc2ccccc21 | 92* | 38 | 40 | 66* | 81* | 69* | FLuc counter=43*
